Test results reported in ChEMBL document CHEMBL3232854, “Agonists for the adenosine A1 receptor with tunable residence time. A Case for nonribose 4-amino-6-aryl-5-cyano-2-thiopyrimidines” (J Med Chem, 2014).

Key:
[1] = molecular target: T1, Adenosine receptor A1 (Homo sapiens) (UniProt P30542); assay: Ratio for displacement of [3H]DPCPX from human adenosine A1 receptor expressed in CHO cell membranes at 10 times Ki after 15 mins by dual-point competition association assay to ratio for displacement of [3H]DPCPX from human adenosine A1 receptor expressed in CHO cell membranes 10 times Ki after 120 mins by dual-point competition association assay
T1 sequence (whole entry): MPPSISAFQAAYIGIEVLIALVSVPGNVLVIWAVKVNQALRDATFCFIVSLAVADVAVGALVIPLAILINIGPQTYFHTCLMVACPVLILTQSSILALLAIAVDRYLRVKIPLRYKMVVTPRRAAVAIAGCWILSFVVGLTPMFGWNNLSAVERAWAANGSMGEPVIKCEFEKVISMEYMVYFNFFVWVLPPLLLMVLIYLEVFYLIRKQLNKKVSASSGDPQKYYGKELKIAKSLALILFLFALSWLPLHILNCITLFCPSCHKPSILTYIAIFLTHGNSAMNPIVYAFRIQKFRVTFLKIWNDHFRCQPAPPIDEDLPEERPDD

Adenosine receptor A1 [2] = molecular target: T2, Adenosine receptor A1 (Homo sapiens, UniProt P30542); assay: Displacement of [3H]DPCPX from human adenosine A1 receptor expressed in CHO cell membranes after 1 hr by beta scintillation counting analysis
T2 sequence (P30542 whole entry): T1 sequence (whole entry)
Procedure, shortened: (§1)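 Membranes from CHO cells stably expressing human A1 receptor (5 μg protein) incubated with [3H]DPCPX in 25 mM Tris-HCl pH 7.4, 5 mM MgCl2, 0.1% CHAPS, 1 h at 25 °C; nonspecific binding with 100 μM CPA; GF/B filtration, three ice-cold washes, scintillation counting. Single 1 μM points from ≥2 experiments in duplicate; Ki by nonlinear regression (radioligand KD 1.6 nM), ≥3 experiments in duplicate.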

[3] = molecular target: T1, Adenosine receptor A1 (Homo sapiens); assay: Displacement of [3H]DPCPX from human adenosine A1 receptor expressed in CHO cell membranes at 1 uM after 1 hr by beta scintillation counting analysis relative to control; procedure, shortened: as §1
[4] = molecular target: T1, Adenosine receptor A1 (Homo sapiens); assay: Displacement of [3H]DPCPX from human adenosine A1 receptor expressed in CHO cell membranes assessed as residence time on receptor at 10 times Ki after 90 mins by competition association assay
Adenosine receptor A1 [5] = molecular target: T2, Adenosine receptor A1; assay: Agonist activity human adenosine A1 receptor expressed in CHO cell membranes assessed as stimulation of [35S]GTPgammaS binding preincubated for 30 mins followed by radioligand addition measured after 90 mins by beta scintillation counting analysis; assay type: functional
[6] = molecular target: T3, Adenosine receptor A3 (Homo sapiens) (UniProt P0DMS8); assay: Displacement of [3H]PSB11 from human adenosine A3 receptor expressed in CHO cell membranes at 1 uM after 2 hrs by beta scintillation counting analysis relative to control
T3 sequence (whole entry): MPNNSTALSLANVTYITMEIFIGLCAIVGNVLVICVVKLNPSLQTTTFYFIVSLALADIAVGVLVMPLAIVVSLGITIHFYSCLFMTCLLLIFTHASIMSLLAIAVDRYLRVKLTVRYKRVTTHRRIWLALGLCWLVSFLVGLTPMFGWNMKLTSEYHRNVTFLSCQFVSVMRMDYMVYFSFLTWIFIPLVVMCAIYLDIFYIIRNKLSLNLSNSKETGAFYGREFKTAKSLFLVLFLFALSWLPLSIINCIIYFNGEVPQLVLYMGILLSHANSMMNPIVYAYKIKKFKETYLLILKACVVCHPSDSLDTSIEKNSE
Procedure, shortened: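 CHO membranes stably expressing human A3 receptor (45 μg protein) incubated with [3H]PSB11 and 1 μM compound in 50 mM Tris-HCl pH 8.0, 10 mM MgCl2, 1 mM EDTA, 0.01% CHAPS, 2 h at 25 °C; nonspecific binding with 100 μM NECA; filtration, washes without CHAPS, scintillation counting; ≥2 experiments in duplicate.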

[7] = molecular target: T1, Adenosine receptor A1 (Homo sapiens); assay: Agonist activity human adenosine A1 receptor expressed in CHO cell membranes assessed as stimulation of [35S]GTPgammaS binding preincubated for 30 mins followed by radioligand addition measured after 90 mins by beta scintillation counting analysis relative to N6-cyclopentyladenosine; assay type: functional
[8] = molecular target: Adenosine receptor A2a (Homo sapiens) (UniProt P29274); assay: Displacement of [3H]ZM241385 from human adenosine A2A receptor expressed in HEK293 cell membranes at 1 uM after 2 hrs by beta scintillation counting analysis relative to control
Procedure, shortened: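 HEK 293 membranes stably expressing human A2A receptor (25 μg protein) incubated with [3H]ZM241385 in 50 mM Tris-HCl pH 7.4, 2 h at 25 °C; compounds at 1 μM; nonspecific binding with 100 μM CPA; GF/B filtration, ice-cold washes, scintillation counting; ≥2 experiments in duplicate.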

[9] = molecular target: T4, Adenosine receptor A2b (Homo sapiens) (UniProt P29275); assay: Displacement of [3H]PSB603 from human adenosine A2B receptor expressed in CHO cell membranes at 1 uM after 2 hrs by beta scintillation counting analysis relative to control
T4 sequence (whole entry): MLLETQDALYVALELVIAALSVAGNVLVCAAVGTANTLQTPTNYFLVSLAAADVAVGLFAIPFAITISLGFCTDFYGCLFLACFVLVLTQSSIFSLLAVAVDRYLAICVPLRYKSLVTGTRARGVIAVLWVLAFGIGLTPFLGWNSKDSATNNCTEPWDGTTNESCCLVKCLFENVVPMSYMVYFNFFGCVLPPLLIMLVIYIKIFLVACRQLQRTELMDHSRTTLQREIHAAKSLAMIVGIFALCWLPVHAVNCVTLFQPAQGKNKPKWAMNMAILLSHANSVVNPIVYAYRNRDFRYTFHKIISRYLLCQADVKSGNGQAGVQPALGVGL

Adenosine receptor A1 [10] = molecular target: T2, Adenosine receptor A1; assay: Agonist activity at human adenosine A1 receptor expressed in HEK293 cells assessed as […] in intracellular cAMP level after 30 mins by EIA; assay type: functional, cell-based
Adenosine receptor A2b = molecular target: T5, Adenosine receptor A2b (Homo sapiens, UniProt P29275); assay: Displacement of [3H]PSB603 from human adenosine A2B receptor expressed in CHO cell membranes after 2 hrs by beta scintillation counting analysis
T5 sequence (P29275 whole entry): T4 sequence (whole entry)

[11] = molecular target: T1, Adenosine receptor A1 (Homo sapiens); assay: Agonist activity human adenosine A1 receptor expressed in CHO cell membranes assessed as stimulation of [35S]GTPgammaS binding at 100 times Ki preincubated for 30 mins followed by radioligand addition measured after 90 mins by beta scintillation counting analysis relative to N6-cyclopentyladenosine; assay type: functional
Adenosine receptor A1 [12] = molecular target: T2, Adenosine receptor A1; assay: Agonist activity at adenosine A1 receptor (unknown origin) expressed in CHO cells assessed as […] in intracellular cAMP level by RIA; assay type: functional, cell-based

Chain of Adenosine receptor A2a (Homo sapiens) (P29274 whole entry): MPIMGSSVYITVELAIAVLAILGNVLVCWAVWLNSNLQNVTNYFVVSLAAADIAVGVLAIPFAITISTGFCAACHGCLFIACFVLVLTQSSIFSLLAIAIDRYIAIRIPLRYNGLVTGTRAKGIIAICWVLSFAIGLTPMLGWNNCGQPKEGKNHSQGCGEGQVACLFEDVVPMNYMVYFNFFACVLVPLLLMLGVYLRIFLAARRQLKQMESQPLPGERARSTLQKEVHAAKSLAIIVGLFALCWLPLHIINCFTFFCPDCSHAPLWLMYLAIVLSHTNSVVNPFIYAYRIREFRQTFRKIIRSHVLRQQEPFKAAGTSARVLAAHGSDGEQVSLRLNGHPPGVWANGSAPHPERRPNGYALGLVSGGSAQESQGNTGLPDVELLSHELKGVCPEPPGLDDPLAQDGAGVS

Ratio [1]	Ki (Adenosine receptor A1 [2]) [nM]	TIME [4] [h]	SMILES	also measured
1.15	3.1		Cc1ccc(-c2nc(CSc3nc(N)c(C#N)c(-c4ccc5c(c4)OCO5)n3)cs2)cc1	
	233		CN(C)c1ccc(-c2nc(SCc3csc(-c4ccc(Cl)cc4)n3)nc(N)c2C#N)cc1	
0.95	11		N#Cc1c(N)nc(SCc2csc(-c3ccc([N+](=O)[O-])cc3)n2)nc1-c1ccc2c(c1)OCO2	
			Cc1ccc(-c2nc(SCc3csc(-c4ccc(Cl)cc4)n3)nc(N)c2C#N)cc1	inhibition [3]: 44%
1.67	5.2	0.983	N#Cc1c(N)nc(SCc2csc(-c3ccc(Br)cc3)n2)nc1-c1ccc2c(c1)OCO2	EC50 (Adenosine receptor A1 [5]): 4.6 nM; inhibition [6]: -1.8%; Emax [7]: 60%; inhibition [8]: 2.9%; inhibition [9]: 1.7%
1.24	42	0.5	N#Cc1c(N)nc(SCc2csc(-c3cccc(Cl)c3)n2)nc1-c1ccc2c(c1)OCO2	
1.46	12	0.375	N#Cc1c(N)nc(SCc2csc(-c3ccccc3F)n2)nc1-c1ccc2c(c1)OCO2	
1.18	4.8		N#Cc1c(N)nc(SCc2csc(-c3ccc(Cl)cc3)n2)nc1-c1ccc(OCCO)cc1	EC50 (Adenosine receptor A1 [5]): 12 nM; inhibition [6]: 3%; Emax [7]: 99%; inhibition [8]: 10%; inhibition [9]: 3.5%
1.29	75	0.588	N#Cc1c(N)nc(SCc2csc(-c3ccccc3Cl)n2)nc1-c1ccc2c(c1)OCO2	
			CCN(CC)CCN1CCN(C(=O)CCc2cccc(CSc3nc(N)c(C#N)c(-c4ccc(NC(C)=O)cc4)n3)n2)CC1	EC50 (Adenosine receptor A1 [10]): 1 nM
1.1	2.4		N#Cc1c(N)nc(SCc2csc(-c3ccccc3)n2)nc1-c1ccc2c(c1)OCO2	EC50 (Adenosine receptor A1 [5]): 4.6 nM; inhibition [6]: 24%; Emax [7]: 84%; inhibition [8]: -2%; inhibition [9]: 20%
1.24	8.9	0.538	N#Cc1c(N)nc(SCc2csc(-c3ccc(Cl)cc3)n2)nc1-c1ccccc1	
1.01	20		N#Cc1c(N)nc(SCc2coc(-c3ccc(F)cc3)n2)nc1-c1ccc2c(c1)OCO2	
0.93	2.5		N#Cc1c(N)nc(SCc2csc(-c3ccc4c(c3)OCO4)n2)nc1-c1ccc2c(c1)OCO2	
0.93	9.7		N#Cc1c(N)nc(SCc2cscn2)nc1-c1ccc2c(c1)OCO2	Ki (Adenosine receptor A2b): 42 nM; Emax [11]: 27%; inhibition [6]: 35%; inhibition [8]: 31%
1.4	9.9	1.06	N#Cc1c(N)nc(SCc2csc(-c3ccc(I)cc3)n2)nc1-c1ccc2c(c1)OCO2	EC50 (Adenosine receptor A1 [5]): 9.5 nM; inhibition [6]: 9%; Emax [7]: 82%; inhibition [8]: 2.5%; inhibition [9]: 7.5%
1.2	18		N#Cc1c(N)nc(SCc2csc(-c3ccc(C(F)(F)F)cc3)n2)nc1-c1ccc2c(c1)OCO2	

Ratio [1]	Ki (Adenosine receptor A1 [2]) [nM]	TIME [4] [h]	SMILES	also measured
1.22	6.7	0.575	N#Cc1c(N)nc(SCc2csc(-c3ccc(F)cc3)n2)nc1-c1ccc2c(c1)OCO2	
1.24	14	0.55	N#Cc1c(N)nc(SCc2csc(-c3cccc(F)c3)n2)nc1-c1ccc2c(c1)OCO2	
			CCOc1ccc(-c2nc(SCc3csc(-c4ccc(Cl)cc4)n3)nc(N)c2C#N)cc1	inhibition [3]: 49%
			COc1ccc(-c2nc(SCc3csc(-c4ccc(Cl)cc4)n3)nc(N)c2C#N)cc1	inhibition [3]: 73%
			N#Cc1c(N)nc(SCc2csc(-c3ccc(Cl)c(Cl)c3)n2)nc1-c1ccc2c(c1)OCO2	inhibition [3]: 23%
1.17	15		N#Cc1c(N)nc(SCc2coc(-c3ccc(Cl)cc3)n2)nc1-c1ccc2c(c1)OCO2	
1.42			N#Cc1c(N)nc(SCc2csc(-c3ccc(Cl)cc3)n2)c(C#N)c1-c1ccc(OCCO)cc1 [CAPADENOSON]	EC50 (Adenosine receptor A1 [12]): 0.1 nM
0.81	1.9	0.02	N#Cc1c(N)nc(SCc2csc(N3CCOCC3)n2)nc1-c1ccc2c(c1)OCO2	EC50 (Adenosine receptor A1 [5]): 1.8 nM; inhibition [6]: 18%; Emax [7]: 65%; inhibition [8]: 21%; inhibition [9]: 12%
1.15	83		N#Cc1c(N)nc(SCc2c[nH]cn2)nc1-c1ccc2c(c1)OCO2	
1.17	6.3		N#Cc1c(N)nc(SCc2csc(C3CCCCC3)n2)nc1-c1ccc2c(c1)OCO2	
1.64	14	0.857	N#Cc1c(N)nc(SCc2csc(-c3ccc(Cl)cc3)n2)nc1-c1ccc2c(c1)OCO2	EC50 (Adenosine receptor A1 [5]): 4.9 nM; inhibition [6]: 4.5%; Emax [7]: 71%; inhibition [8]: 4.5%; inhibition [9]: 0%
0.97	14		CC(=O)Nc1ccc(-c2nc(SCc3csc(-c4ccc(Cl)cc4)n3)nc(N)c2C#N)cc1	EC50 (Adenosine receptor A1 [5]): 3.9 nM; inhibition [6]: 5.5%; Emax [7]: 112%; inhibition [8]: 44%; inhibition [9]: 2.5%
1	1.8		COc1ccc(-c2nc(CSc3nc(N)c(C#N)c(-c4ccc5c(c4)OCO5)n3)cs2)cc1	EC50 (Adenosine receptor A1 [5]): 1.9 nM; inhibition [6]: 11%; Emax [7]: 104%; inhibition [8]: 3.2%; inhibition [9]: 3.5%
0.99	15		N#Cc1c(N)nc(SCc2csc(-c3ccc(Cl)cc3)n2)nc1-c1ccc(O)cc1	
	185		N#Cc1c(N)nc(SCc2csc(-c3ccc(Cl)cc3)n2)nc1-c1ccc(OC(F)(F)F)cc1	
1.24	15	0.0508	N#Cc1c(N)nc(SCc2coc(-c3cccc(F)c3)n2)nc1-c1ccc2c(c1)OCO2	
